Experimental data from ChEMBL document CHEMBL1140077, “Lipid-lowering (hetero)aromatic tetrahydro-1,4-oxazine derivatives with antioxidant and squalene synthase inhibitory activity” (J Med Chem, 2008).
pIC50: −log10 of the molar value.

How the values were obtained:
[1] = tested on: Liver microsomes; test: Inhibition of lipid peroxidation in heat-inactivated rat liver microsomes after 45 mins; assay type: functional, Microsome
Procedure, shortened: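 Heat-inactivated liver microsomes from untreated rats (2.5 mg protein/mL) with 0.2 mM ascorbate in Tris-HCl/KCl (50/150 mM, pH 7.4), compound 10 µM-1 mM in DMSO; started with FeSO4 (10 µM), 37 °C 45 min. TBAR read at 535 vs 600 nm; duplicates; IC50 as mean concentration giving 50% inhibition of peroxidation.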

[2] = target: T1, Squalene synthase (Rattus norvegicus, UniProt Q02769); test: Inhibition of squalene synthase in rat liver microsome measured by conversion of [3H]FPP to squalene; assay type: microsomes
T1 sequence (Q02769 whole entry): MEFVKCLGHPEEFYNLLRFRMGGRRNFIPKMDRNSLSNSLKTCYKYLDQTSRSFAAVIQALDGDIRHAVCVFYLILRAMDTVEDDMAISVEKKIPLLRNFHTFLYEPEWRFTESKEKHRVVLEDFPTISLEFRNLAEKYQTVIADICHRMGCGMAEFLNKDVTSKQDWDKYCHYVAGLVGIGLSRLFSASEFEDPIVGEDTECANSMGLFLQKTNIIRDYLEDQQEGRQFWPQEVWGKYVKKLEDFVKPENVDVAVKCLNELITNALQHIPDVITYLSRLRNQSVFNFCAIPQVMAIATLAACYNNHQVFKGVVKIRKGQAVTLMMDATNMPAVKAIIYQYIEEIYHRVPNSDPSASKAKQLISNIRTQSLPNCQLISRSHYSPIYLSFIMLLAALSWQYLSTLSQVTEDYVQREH
Procedure, shortened: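 Rat liver microsomes (18 µg protein/mL) in 50 mM phosphate pH 7.4 with 10 mM MgCl2, 0.5 mM NADPH, compound in ethanol; preincubated 10 min 37 °C, started with [3H]FPP (0.5 µM), 10 min 37 °C. Stopped with ethanolic KOH, 65 °C 30 min, petroleum ether extract counted by scintillation; triplicates, IC50 from mean.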

[3] = tested on: Rattus norvegicus; test: Decrease in triglyceride level in Fischer 344 rat plasma at 56 umol/kg, ip after 24 hrs; assay type: functional; design: scale not given: the % may be the effect or the level left
Procedure, shortened: (§1)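 Male Fischer-344 rats (180-220 g) made hyperlipidemic with Triton WR 1339 (200 mg/kg ip, aqueous); 1 h later compound (56 µmol/kg) in saline or saline alone given ip. Aortic blood taken at 24 h; plasma total cholesterol, LDL-C and triglycerides measured with kits in duplicate; mean of 8-10 rats per compound.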

[4] = tested on: Rattus norvegicus; test: Decrease in LDL-cholesterol level in Fischer 344 rat plasma at 56 umol/kg, ip after 24 hrs; assay type: functional; design: scale not given: the % may be the effect or the level left; procedure, shortened: as §1
[5] = tested on: Rattus norvegicus; test: Decrease in total cholesterol level in Fischer 344 rat plasma at 56 umol/kg, ip after 24 hrs; assay type: functional; design: scale not given: the % may be the effect or the level left; procedure, shortened: as §1

| SMILES | pIC50 [1] | pIC50 [2] | Activity [3] [%] | Activity [4] [%] | Activity [5] [%] |
| --- | --- | --- | --- | --- | --- |
| CN1CCOC(O)(c2ccc(-c3nc4ccccc4s3)cc2)C1 (stereo not given) | 3.95 | 5.70 | 44 | 53 | 46 |
| CN1CC(O)(c2ccc(-c3ccccc3F)cc2)OC2CCCCC21 (stereo not given) | 3.31 | 4.38 | 25 | 47 | 18 |
| OC1(c2ccc(-c3ccc(Br)s3)cc2)CN2CCCCC2CO1 (stereo not given) | 3.79 | 5.15 | 37 | 35 | 36 |
| CN1CC(O)(c2ccc(-c3ccc(Br)s3)cc2)OC2CCCCC21 (stereo not given) | 3.80 | 6.00 | 26 | 45 | 35 |
| CN1CCOC(O)(c2ccc(-c3ccc(Br)s3)cc2)C1 (stereo not given) | 4.29 | 4.89 | 35 | 26 | 43 |
| CN1CC(O)(c2ccc(-c3ccccc3)cc2)OC2CCCCC21 (stereo not given) | 3.35 | 4.44 | 49 | 51 | 54 |
| OC1(c2ccc(-c3ccc(Br)cc3)cc2)CN2CCCCC2CO1 (stereo not given) | 3.86 | 5.52 | 17 | 6 | 17 |
| CN1CC(O)(c2ccc(-c3cccs3)cc2)OC2CCCCC21 (stereo not given) | 4.70 | 5.00 | 47 | 46 | 45 |
| OC1(c2ccc(-c3nc4ccccc4s3)cc2)CN2CCCCC2CO1 (stereo not given) | 3.73 | 5.30 | 46 | 41 | 55 |
| CN1CCOC(O)(c2ccc(-c3ccccc3F)cc2)C1 (stereo not given) | 3.74 | 4.40 | 64 | 82 | 67 |
| CN1CC(O)(c2ccc(-c3nc4ccccc4s3)cc2)OC2CCCCC21 (stereo not given) | 3.69 | 5.22 | 0 | 24 | 0 |
| CN1CCOC(O)(c2ccc(-c3ccc(Br)cc3)cc2)C1 (stereo not given) | 3.66 | 5.22 | 51 | 36 | 47 |
| OC1(c2ccc(-c3ccc(Cl)cc3)cc2)CN2CCCCC2CO1 (stereo not given) | 3.75 | 4.82 | 52 | 35 | 44 |
| CN1CCOC(O)(c2ccc(-c3cccs3)cc2)C1 (stereo not given) | 4.06 | 5.30 | 38 | 61 | 48 |
| OC1(c2ccc(-c3ccc(F)cc3)cc2)CN2CCCCC2CO1 (stereo not given) | 3.79 | 5.00 | 95 | 11 | 27 |
| OC1(c2ccc(-c3cccs3)cc2)CN2CCCCC2CO1 (stereo not given) | 3.76 | 5.15 | 29 | 46 | 43 |
| CN1CCOC(O)(c2ccc(-c3ccc(F)cc3)cc2)C1 (stereo not given) | 3.48 | 4.64 | 18 | 36 | 23 |
| CN1CCOC(O)(c2ccc(-c3ccc(Cl)cc3)cc2)C1 (stereo not given) | 3.95 | 5.05 | 70 | 57 | 63 |
| CN1CC(O)(c2ccc(-c3ccc(Br)cc3)cc2)OC2CCCCC21 (stereo not given) | 3.70 | 5.40 | 7 | 53 | 23 |
| OC1(c2ccc(-c3ccccc3F)cc2)CN2CCCCC2CO1 (stereo not given) | 3.41 | 5.00 | 15 | 11 | 5 |
| CN1CC(O)(c2ccc(-c3ccc(Cl)cc3)cc2)OC2CCCCC21 (stereo not given) | 3.74 | 5.05 | 41 | 29 | 11 |
| CN1CC(O)(c2ccc(-c3ccc(F)cc3)cc2)OC2CCCCC21 (stereo not given) | 3.38 | 4.55 | 94 | 33 | 41 |
